Data from ChEMBL document CHEMBL4004831, “Naphthalene diimide-polyamine hybrids as antiproliferative agents: Focus on the architecture of the polyamine chains” (Eur J Med Chem, 2017).
Values belong to the compound of their own block, whether it stands above or below them.

Key:
[1] = organism: Homo sapiens; assay: Stabilization of 5'Dabcyl/3'FAM labeled human telomeric sequence G-quadruplex DNA assessed as increase in melting temperature at 2.5 uM pretreated for 5 mins at 30 degreeC followed by 5 mins incubation at 95 degreeC by fluorescence assay
How it was run: (§1)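 FRET melting in LiP buffer (10 mM LiOH, 50 mM KCl, pH 7.0 with H3PO4), ex 488 nm, em 520 nm. Samples were held 5 min at 30 °C, heated at 1 °C/min to 95 °C, held 5 min, then re-annealed. Tm came from first derivatives; ΔTm = shift with ligand at 2.5; at least three runs.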

[2] = Stabilization of 5'Dabcyl/3'FAM labeled duplex DNA (unknown origin) assessed as increase in melting temperature at 2.5 uM pretreated for 5 mins at 30 degreeC followed by 5 mins incubation at 95 degreeC by fluorescence assay; how it was run: as §1
[3] = test system: CCRF-CEM; assay: Growth inhibition of human CCRF-CEM cells incubated for 48 hrs by sulforhodamine B assay; format: functional
[4] = test system: HL-60; assay: Growth inhibition of human HL60 cells incubated for 48 hrs by sulforhodamine B assay; format: functional; conditions: HL-60, 48 h
[5] = test system: K562; assay: Growth inhibition of human K562 cells incubated for 48 hrs by sulforhodamine B assay; format: functional; conditions: K562, 48 h
[6] = test system: MOLT-4; assay: Growth inhibition of human MOLT4 cells incubated for 48 hrs by sulforhodamine B assay; format: functional; conditions: MOLT-4, 48 h
[7] = test system: RPMI-8226; assay: Growth inhibition of human RPMI8226 cells incubated for 48 hrs by sulforhodamine B assay; format: functional; conditions: RPMI-8226, 48 h
[8] = test system: A549; assay: Growth inhibition of human A549/ATCC cells incubated for 48 hrs by sulforhodamine B assay; format: functional; conditions: A549, 48 h
[9] = test system: NCI-H226; assay: Growth inhibition of human NCI-H226 cells incubated for 48 hrs by sulforhodamine B assay; format: functional; conditions: NCI-H226, 48 h
[10] = test system: NCI-H23; assay: Growth inhibition of human NCI-H23 cells incubated for 48 hrs by sulforhodamine B assay; format: functional; conditions: NCI-H23, 48 h
[11] = test system: NCI-H460; assay: Growth inhibition of human NCI-H460 cells incubated for 48 hrs by sulforhodamine B assay; format: functional; conditions: NCI-H460, 48 h
[12] = test system: NCI-H522; assay: Growth inhibition of human NCI-H522 cells incubated for 48 hrs by sulforhodamine B assay; format: functional; conditions: NCI-H522, 48 h
[13] = test system: COLO 205; assay: Growth inhibition of human COLO205 cells incubated for 48 hrs by sulforhodamine B assay; format: functional; conditions: COLO 205, 48 h
[14] = test system: HCT-116; assay: Growth inhibition of human HCT116 cells incubated for 48 hrs by sulforhodamine B assay; format: functional; conditions: HCT-116, 48 h
[15] = test system: HCT-15; assay: Growth inhibition of human HCT15 cells incubated for 48 hrs by sulforhodamine B assay; format: functional; conditions: HCT-15, 48 h
[16] = test system: KM12; assay: Growth inhibition of human KM12 cells incubated for 48 hrs by sulforhodamine B assay; format: functional; conditions: KM12, 48 h
[17] = test system: SF-268; assay: Growth inhibition of human SF268 cells incubated for 48 hrs by sulforhodamine B assay; format: functional; conditions: SF-268, 48 h
[18] = test system: SF-295; assay: Growth inhibition of human SF295 cells incubated for 48 hrs by sulforhodamine B assay; format: functional; conditions: SF-295, 48 h
[19] = test system: SF-539; assay: Growth inhibition of human SF539 cells incubated for 48 hrs by sulforhodamine B assay; format: functional; conditions: SF-539, 48 h
[20] = test system: SNB-75; assay: Growth inhibition of human SNB75 cells incubated for 48 hrs by sulforhodamine B assay; format: functional; conditions: SNB-75, 48 h
[21] = test system: U-251; assay: Growth inhibition of human U251 cells incubated for 48 hrs by sulforhodamine B assay; format: functional; conditions: U-251, 48 h
[22] = test system: LOX IMVI; assay: Growth inhibition of human LOXIMVI cells incubated for 48 hrs by sulforhodamine B assay; format: functional
[23] = test system: Malme-3M; assay: Growth inhibition of human MALME-3M cells incubated for 48 hrs by sulforhodamine B assay; format: functional
[24] = test system: M14; assay: Growth inhibition of human M14 cells incubated for 48 hrs by sulforhodamine B assay; format: functional; conditions: M14, 48 h
[25] = test system: MDA-MB-435; assay: Growth inhibition of human MDA-MB-435 cells incubated for 48 hrs by sulforhodamine B assay; format: functional; conditions: MDA-MB-435, 48 h
[26] = test system: SK-MEL-2; assay: Growth inhibition of human SK-MEL-2 cells incubated for 48 hrs by sulforhodamine B assay; format: functional; conditions: SK-MEL-2, 48 h
[27] = test system: SK-MEL-28; assay: Growth inhibition of human SK-MEL-28 cells incubated for 48 hrs by sulforhodamine B assay; format: functional; conditions: SK-MEL-28, 48 h
[28] = test system: SK-MEL-5; assay: Growth inhibition of human SK-MEL-5 cells incubated for 48 hrs by sulforhodamine B assay; format: functional; conditions: SK-MEL-5, 48 h
[29] = test system: IGROV-1; assay: Growth inhibition of human IGROV1 cells incubated for 48 hrs by sulforhodamine B assay; format: functional; conditions: IGROV-1, 48 h
[30] = test system: OVCAR-4; assay: Growth inhibition of human OVCAR4 cells incubated for 48 hrs by sulforhodamine B assay; format: functional; conditions: OVCAR-4, 48 h
[31] = test system: OVCAR-5; assay: Growth inhibition of human OVCAR5 cells incubated for 48 hrs by sulforhodamine B assay; format: functional; conditions: OVCAR-5, 48 h
[32] = test system: OVCAR-8; assay: Growth inhibition of human OVCAR8 cells incubated for 48 hrs by sulforhodamine B assay; format: functional; conditions: OVCAR-8, 48 h
[33] = test system: SK-OV-3; assay: Growth inhibition of human SKOV3 cells incubated for 48 hrs by sulforhodamine B assay; format: functional; conditions: SK-OV-3, 48 h
[34] = test system: 786-0; assay: Growth inhibition of human 786-0 cells incubated for 48 hrs by sulforhodamine B assay; format: functional; conditions: 786-0, 48 h
[35] = test system: A498; assay: Growth inhibition of human A498 cells incubated for 48 hrs by sulforhodamine B assay; format: functional; conditions: A498, 48 h
[36] = test system: CAKI-1; assay: Growth inhibition of human Caki1 cells incubated for 48 hrs by sulforhodamine B assay; format: functional; conditions: CAKI-1, 48 h
[37] = test system: SN12C; assay: Growth inhibition of human SN12C cells incubated for 48 hrs by sulforhodamine B assay; format: functional
[38] = test system: PC-3; assay: Growth inhibition of human PC3 cells incubated for 48 hrs by sulforhodamine B assay; format: functional; conditions: PC-3, 48 h
[39] = test system: DU-145; assay: Growth inhibition of human DU145 cells incubated for 48 hrs by sulforhodamine B assay; format: functional; conditions: DU-145, 48 h
[40] = test system: MCF7; assay: Growth inhibition of human MCF7 cells incubated for 48 hrs by sulforhodamine B assay; format: functional; conditions: MCF7, 48 h
[41] = test system: Hs-578T; assay: Growth inhibition of human Hs 578T cells incubated for 48 hrs by sulforhodamine B assay; format: functional
[42] = test system: BT-549; assay: Growth inhibition of human BT549 cells incubated for 48 hrs by sulforhodamine B assay; format: functional; conditions: BT-549, 48 h
[43] = test system: T47D; assay: Growth inhibition of human T47D cells incubated for 48 hrs by sulforhodamine B assay; format: functional
[44] = test system: MDA-MB-468; assay: Growth inhibition of human MDA-MB-468 cells incubated for 48 hrs by sulforhodamine B assay; format: functional; conditions: MDA-MB-468, 48 h

ΔTm [1]: 13.3 °C | ΔTm [2]: 7 °C | GI50 [3]: 193 nM | GI50 [4]: 812 nM | GI50 [5]: 264 nM | GI50 [6]: 194 nM | GI50 [7]: 612 nM | GI50 [8]: 148 nM | GI50 [9]: 746 nM | GI50 [10]: 318 nM | GI50 [11]: 154 nM | GI50 [12]: 572 nM | GI50 [13]: 457 nM | GI50 [14]: 135 nM | GI50 [15]: 887 nM | GI50 [21]: 108 nM | GI50 [25]: 570 nM | GI50 [26]: 907 nM | GI50 [27]: 753 nM | GI50 [28]: 484 nM | GI50 [30]: 873 nM | GI50 [31]: 1410 nM | GI50 [32]: 73 nM | GI50 [33]: 1040 nM | GI50 [34]: 715 nM | GI50 [38]: 477 nM | GI50 [39]: 638 nM | GI50 [40]: 129 nM | GI50 [42]: 1440 nM | GI50 [43]: 793 nM | GI50 [44]: 246 nM
Compound: COc1ccccc1CNCCCN1C(=O)c2ccc3c4c(ccc(c24)C1=O)C(=O)N(CCCNCCCN)C3=O
GI50 [16]: 705 nM | GI50 [17]: 410 nM | GI50 [18]: 456 nM | GI50 [19]: 968 nM | GI50 [20]: 1300 nM | GI50 [22]: 302 nM | GI50 [23]: 393 nM | GI50 [24]: 992 nM | GI50 [29]: 275 nM | GI50 [35]: 398 nM | GI50 [36]: 828 nM | GI50 [37]: 538 nM | GI50 [41]: 1220 nM

ΔTm [1]: 22.2 °C | ΔTm [2]: 9.1 °C | GI50 [3]: 700 nM | GI50 [4]: 1060 nM | GI50 [5]: 1900 nM | GI50 [6]: 939 nM | GI50 [7]: 1950 nM | GI50 [8]: 1580 nM | GI50 [9]: 2260 nM | GI50 [10]: 747 nM | GI50 [11]: 767 nM | GI50 [12]: 1460 nM | GI50 [13]: 690 nM | GI50 [14]: 742 nM | GI50 [15]: 4460 nM | GI50 [21]: 787 nM | GI50 [25]: 960 nM | GI50 [26]: 1090 nM | GI50 [27]: 1630 nM | GI50 [28]: 730 nM | GI50 [30]: 713 nM | GI50 [31]: 3050 nM | GI50 [32]: 826 nM | GI50 [33]: 4030 nM | GI50 [34]: 2280 nM | GI50 [38]: 2300 nM | GI50 [39]: 1600 nM | GI50 [40]: 643 nM | GI50 [42]: 2230 nM | GI50 [43]: 1300 nM | GI50 [44]: 284 nM
Compound: COc1ccccc1CNCCCN1C(=O)c2ccc3c4c(ccc(c24)C1=O)C(=O)N(CCCCNCCCN)C3=O
GI50 [16]: 2550 nM | GI50 [17]: 1660 nM | GI50 [18]: 3660 nM | GI50 [19]: 1680 nM | GI50 [20]: 16700 nM | GI50 [22]: 1030 nM | GI50 [23]: 984 nM | GI50 [24]: 1900 nM | GI50 [29]: 1440 nM | GI50 [35]: 4400 nM | GI50 [36]: 13200 nM | GI50 [37]: 947 nM | GI50 [41]: 2300 nM
